One data set has as its system Coxsackievirus B3. The data set can be described thus: Antiviral activity against Coxsackie virus B3 […] infected in human HeLa cells assessed as reduction of virus-induced cytopathic effect by MTT assay. The class given is functional, organism-based, Nancy. The essentials:
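HeLa monolayers were exposed to 100 TCID₅₀ of CVB3 […] together with serial 2-fold compound dilutions below CC₅₀, in DMEM with 2% serum. Uninfected and untreated infected wells served as controls. Plates were kept at 37 °C in humidified CO₂ until virus control CPE peaked, then read by MTT. IC₅₀ is the concentration reducing CPE by 50%, as mean of three independent experiments.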

Data set [1] can be described thus: Cytotoxicity against human HeLa cells after 48 hrs by MTT assay. It counts as cell-based. The essentials:
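HeLa monolayers were treated with compound at 200–6.25 µg/mL in DMEM with 2% serum for 48 h at 37 °C. MTT (0.5 mg/mL in PBS) was added for 4 h, then DMSO for 30 min at room temperature, and OD was read at 570/630 nm. CC₅₀ was taken from the mean dose-response curve of three independent experiments.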

Data set [2] can be described thus: Therapeutic index, CC50 for human HeLa cells to IC50 for Coxsackie virus B3 […]. The class given is cell-based. The settings on record: read-out: Ratio CC50/IC50. An outline of the steps: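 TI is CC₅₀ divided by IC₅₀. CC₅₀ comes from a 48 h HeLa MTT viability assay; IC₅₀ comes from an MTT-read CPE-inhibition assay with 100 TCID₅₀ CVB3 […] in HeLa cells. Both use DMEM with 2% serum at 37 °C and are means of three independent experiments.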

The mark [3] stands for this setting: Enterovirus B, Nancy, HeLa, read-out: IC50.

The record followed here is ChEMBL document CHEMBL1152344, “Anti-coxsackie virus B3 norsesquiterpenoids from the roots of Phyllanthus emblica” (J Nat Prod, 2009).

Converted amounts (≈) assume the structure as drawn.

As a reminder, the IC50 is the midpoint of a concentration-inhibition curve. As to `C[C@@H]1CO[C@@]2(C[C@@H]1OC(=O)c1ccc(O)cc1)O[C@@H]1C[C@@H](C(=O)O[C@@H]3O[C@H](CO)[C@@H](O)[C@H](O)[C@H]3O[C@@H]3O[C@H](CO)[C@@H](O)[C@H](O)[C@H]3O)C[C@@H](O)[C@]1(O)C2=O` [4'-HYDROXYPHYLLAEMBLICIN B], the IC50 result with Coxsackievirus B3 (hela) is “Not Active”.

For `C[C@@H]1CO[C@@]2(C[C@@H]1OC(=O)c1ccccc1)O[C@@H]1C[C@@H](C(=O)O[C@@H]3O[C@H](CO)[C@@H](O)[C@H](O)[C@H]3O)C[C@@H](O)[C@]1(O)C2=O` [PHYLLAEMBLICIN A], in the data set on Coxsackievirus B3 (hela), the IC50 result is reported as “Not Active”.

For orientation: CC50 means the concentration that lowers cell viability or growth by half. As to `C[C@@H]1CO[C@@]2(C[C@@H]1OC(=O)c1ccccc1)O[C@@H]1C[C@@H](C(=O)O[C@@H]3O[C@H](CO)[C@@H](O)[C@H](O)[C@H]3O[C@@H]3O[C@H](CO)[C@@H](O)[C@H](O)[C@H]3O)C[C@@H](O)[C@]1(O)C2=O` [PHYLLAEMBLICIN B], in the data set with Coxsackievirus B3 (setting [3]), the half-inhibitory concentration (IC50) came out at 7.8 µg/mL (≈ 10.5 µM). This molecule also gave a cytotoxic concentration (CC50) at 48 h in data set [1] of 50.2 µg/mL (≈ 67.4 µM). In addition, in data set [2], the selectivity ratio amounted to 6.4.

As for `C[C@@H]1CO[C@@]2(C[C@@H]1OC(=O)c1ccccc1)O[C@@H]1C[C@@H](C(=O)O[C@@H]3O[C@H](CO)[C@@H](O)[C@H](O)[C@H]3O[C@@H]3O[C@H](CO)[C@@H](O)[C@H](O)[C@H]3O[C@@H]3OC[C@@H](O)[C@@H](O)[C@@H]3O)C[C@@H](O)[C@]1(O)C2=O` [PHYLLAEMBLICIN C], the IC50 in the data set with Coxsackievirus B3 (setting [3]) came to 11 µg/mL (≈ 12.5 µM). The molecule further yielded a cytotoxic concentration (CC50) at 48 h in data set [1] of 67.7 µg/mL (≈ 77.2 µM). In addition, the selectivity ratio in data set [2] was found to be 6.2.

Regarding `C[C@@H]1CO[C@@]2(C[C@@H]1OC(=O)c1ccccc1)O[C@@H]1C[C@@H](C(=O)OC[C@H]3O[C@@H](O[C@H]4[C@H](OC(=O)[C@H]5C[C@@H](O)[C@]6(O)C(=O)[C@]7(C[C@H](OC(=O)c8ccccc8)[C@H](C)CO7)O[C@@H]6C5)O[C@H](CO)[C@@H](O)[C@@H]4O)[C@H](O)[C@@H](O)[C@@H]3O)C[C@@H](O)[C@]1(O)C2=O` [PHYLLAEMBLICIN F], the IC50 entry with Coxsackievirus B3 (hela) is given as “Not Active”.

Consider `C[C@@H]1CO[C@@]2(C[C@@H]1OC(=O)c1ccccc1)O[C@@H]1C[C@@H](C(=O)O[C@@H]3O[C@H](CO)[C@@H](O)[C@H](O)[C@H]3O[C@@H]3O[C@H](CO)[C@@H](O)[C@H](O)[C@H]3O[C@@H]3OC[C@H](O)[C@@H](O)[C@@H]3O)C[C@@H](O)[C@]1(O)[C@H]2O` [PHYLLAEMBLICIN E], for which the 50% inhibitory concentration (IC50) entry with Coxsackievirus B3 (hela) is given as “Not Active”.

`C[C@@H]1CO[C@@]2(C[C@@H]1OC(=O)c1ccccc1)O[C@@H]1C[C@@H](C(=O)O)C[C@@H](O)[C@]1(O)C2=O` [PHYLLAEMBLIC ACID]: the 50% inhibitory concentration (IC50) result in the data set on Coxsackievirus B3 (hela) is given as “Not Active”.

For the molecule `COC(=O)[C@H]1C[C@@H](O)[C@]2(O)C(=O)[C@]3(C[C@H](OC(=O)c4ccccc4)[C@H](C)CO3)O[C@@H]2C1` [PHYLLAEMBLIC ACID METHY ESTER], the IC50 with Coxsackievirus B3 (setting [3]) is 21.8 µg/mL (≈ 50.2 µM). Besides, half-maximal cytotoxicity in data set [1] (CC50 at 48 h) was put at 214 µg/mL (≈ 492 µM). In addition, the selectivity ratio in data set [2] turned out to be 9.8.

Regarding `NC(=O)c1ncn([C@@H]2O[C@H](CO)[C@@H](O)[C@H]2O)n1` [RIBAVIRIN], the IC50 with Coxsackievirus B3 (setting [3]) turned out to be 20.3 µg/mL (≈ 83.1 µM). The molecule further yielded a 50% cytotoxic concentration (CC50) at 48 h in data set [1] of 426 µg/mL (≈ 1740 µM). The selectivity ratio in data set [2] worked out at 21.
